What was measured:
Human betaherpesvirus 5 [1] = assay: Antiviral activity against human cytomegalovirus 1117 harboring UL54 K513N mutant gene infected in HFF after 8 to 10 days by plaque reduction assay; format: functional, organism-based; settings: Human betaherpesvirus 5, 1117
How it was run: (§1)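 Plaque reduction in confluent HFF with six serial dilutions (top 100 μM) and no immunoglobulin added. Virus was adsorbed 1 h on triplicate wells. Cells were incubated 8 days, stained with 0.017% neutral red in PBS, and plaques counted. EC50 is the concentration reducing plaque number by 50%.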

Human betaherpesvirus 5 [2] = assay: Antiviral activity against human cytomegalovirus C8914-6 harboring UL97 I244V, L595F and UL54 L501F mutant gene infected in HFF after 8 to 10 days by plaque reduction assay; format: functional, organism-based; settings: Human betaherpesvirus 5, C8914-6; how it was run: as §1
Human betaherpesvirus 5 [3] = assay: Antiviral activity against human cytomegalovirus RC314 harboring UL97 K355M mutant gene infected in HFF after 8 to 10 days by plaque reduction assay; format: functional, organism-based; settings: Human betaherpesvirus 5, RC314; how it was run: as §1
Human betaherpesvirus 5 [4] = assay: Antiviral activity against human cytomegalovirus 759D100 harboring deletion mutation in UL97 gene and UL54 A987G mutant gene infected in HFF after 8 to 10 days by plaque reduction assay; format: functional, organism-based; settings: Human betaherpesvirus 5, 759D100; how it was run: as §1
Human betaherpesvirus 5 [5] = assay: Antiviral activity against human cytomegalovirus PFAB300 harboring UL54 L724V mutant gene infected in HFF after 8 to 10 days by plaque reduction assay; format: functional, organism-based; settings: Human betaherpesvirus 5, PFAB300; how it was run: as §1
Human betaherpesvirus 5 [6] = assay: Antiviral activity against human cytomegalovirus AD169 infected in HFF after 8 to 10 days by plaque reduction assay; format: functional, organism-based; settings: Human betaherpesvirus 5, AD169
How it was run: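 Plaque reduction on confluent HFF monolayers in triplicate wells: 1 h adsorption, then six serial compound dilutions (top 100 μM) in MEM with 2% FBS, no immunoglobulin. Incubation was 8 days for HCMV and 10 days for VZV. Plaques were stained with 0.017% neutral red in PBS and counted microscopically. EC50 was interpolated at 50% plaque reduction.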

Human betaherpesvirus 5 [7] = assay: Antiviral activity against human cytomegalovirus VR4955 harboring UL54 T700A mutant gene infected in HFF after 8 to 10 days by plaque reduction assay; format: functional, organism-based; settings: Human betaherpesvirus 5, VR4955; how it was run: as §1
Human alphaherpesvirus 2 [8] = assay: Selectivity ratio of EC50 for 4'-thioIDU-resistant HSV2 infected in HFF to EC50 for HSV2 MS infected in HFF; format: functional
Human alphaherpesvirus 2 [9] = assay: Antiviral activity against HSV2 harboring frameshift mutation in TK infected in HFF after 3 days by plaque reduction assay; format: functional, organism-based; settings: Human alphaherpesvirus 2, 72 h
How it was run: (§2)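 Confluent HFF monolayers (passage <10) were infected in triplicate wells at 20–30 plaques per well, with 1 h adsorption and rocking every 15 min. Six serial dilutions (top 100 μM) were made in MEM with 2% FBS and pooled human immunoglobulin. Cells were incubated 3 days and stained with crystal violet. Plaques were counted, and EC50 was interpolated from plaque reduction.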

Human alphaherpesvirus 1 [10] = assay: Antiviral activity against HSV1 E377 infected in HFF assessed as decrease in viral DNA accumulation after 3 days; format: functional, organism-based; settings: Human alphaherpesvirus 1, E377, 72 h
[11] = Antiviral activity against Human herpesvirus 6 GS infected in human HSB2 cells assessed as decrease in viral DNA accumulation after 7 days; format: functional, cell-based, Human herpesvirus 6 (strain GS); settings: Human betaherpesvirus 6A, HSB2, 168 h
How it was run: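 HSB-2 cells (2 × 10^4/well) in RPMI 1640 with 10% FBS were infected with HHV-6A strain GS, with compound dilutions in triplicate wells, at 37°C for 7 days. Total DNA was denatured and immobilized on nylon. Viral DNA accumulation was measured by digoxigenin-labeled DNA probe hybridization and anti-hapten antibody detection.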

Human gammaherpesvirus 8 = assay: Antiviral activity against Human herpesvirus 8 infected in human BCBL1 cells assessed as decrease in viral DNA accumulation after 7 days; format: functional, organism-based; settings: Human gammaherpesvirus 8, BCBL1, 168 h
How it was run: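 BCBL1 cells in RPMI 1640 with 10% FBS were induced to lytic replication with phorbol 12-myristate 13-acetate (100 ng/ml final). Compound was tested in triplicate wells up to 100 μM for 7 days at 37°C. Total DNA was purified and viral DNA quantified by TaqMan qPCR. EC50 is the concentration giving 50% reduction of DNA accumulation.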

Human alphaherpesvirus 2 [12] = assay: Antiviral activity against 4'-thioIDU-resistant HSV2 infected in HFF after 3 days by plaque reduction assay; format: functional, organism-based; settings: Human alphaherpesvirus 2, 72 h; how it was run: as §2
Human alphaherpesvirus 2 [13] = assay: Antiviral activity against HSV2 MS infected in HFF assessed as decrease in viral DNA accumulation after 3 days; format: functional, organism-based; settings: Human alphaherpesvirus 2, MS, 72 h
Human alphaherpesvirus 2 [14] = assay: Antiviral activity against HSV2 MS infected in HFF after 3 days by plaque reduction assay; format: functional, organism-based; settings: Human alphaherpesvirus 2, MS, 72 h
How it was run: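 Confluent primary HFF monolayers (passage <10), triplicate wells, virus dosed at 20–30 plaques/well. Adsorption was 1 h with rocking every 15 min. Six serial dilutions, top 100 μM, were made in MEM with 2% FBS plus pooled human immunoglobulin. After 3 days, wells were stained with 0.1% crystal violet in 20% methanol and plaques counted microscopically. EC50 was interpolated.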

Human gammaherpesvirus 4 = assay: Antiviral activity against Epstein-Barr virus infected in human Akata cells assessed as decrease in viral DNA accumulation after 72 hrs; format: functional, organism-based; settings: human gammaherpesvirus 4, Akata
How it was run: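 Latent Akata cells in RPMI 1640 with 10% FBS were induced to productive infection with 50 μg/ml goat anti-human IgG, 4 × 10^4 cells per well, with compound at 100–0.032 μM. After 72 h, NaOH/NaCl denaturation was followed by nylon membrane blotting. Viral DNA was quantified by digoxigenin-labeled probe hybridization and anti-hapten antibody detection.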

Human betaherpesvirus 5 [15] = assay: Antiviral activity against human cytomegalovirus AD169 infected in HFF assessed as decrease in viral DNA accumulation after 8 to 10 days; format: functional, organism-based; settings: Human betaherpesvirus 5, AD169
Human alphaherpesvirus 3 = assay: Antiviral activity against VZV Ellan infected in HFF assessed as decrease in viral DNA accumulation after 8 to 10 days; format: functional, organism-based; settings: Human alphaherpesvirus 3, Ellan
[16] = Cytotoxicity against HFF after 3 days by MTS assay; format: cell-based; settings: human, HFF cells
Human alphaherpesvirus 2 [17] = assay: Antiviral activity against HSV2 13077 harboring TK R223H mutant gene infected in HFF after 3 days by plaque reduction assay; format: functional, organism-based; settings: Human alphaherpesvirus 2, 13077, 72 h; how it was run: as §2
Human alphaherpesvirus 1 [18] = assay: Antiviral activity against HSV1 SC16-S1 harboring TK A265T/C336Y mutant gene infected in HFF after 3 days by plaque reduction assay; format: functional, organism-based; settings: Human alphaherpesvirus 1, SC16-S1, 72 h; how it was run: as §2
Human alphaherpesvirus 1 [19] = assay: Antiviral activity against HSV1 B-2006 harboring frameshift mutation at Q185 in TK infected in HFF after 3 days by plaque reduction assay; format: functional, organism-based; settings: Human alphaherpesvirus 1, B-2006, 72 h; how it was run: as §2
Human alphaherpesvirus 2 [20] = assay: Antiviral activity against HSV2 AG-3 harboring TK Q105P mutant gene infected in HFF after 3 days by plaque reduction assay; format: functional, organism-based; settings: Human alphaherpesvirus 2, AG-3, 72 h; how it was run: as §2
Human alphaherpesvirus 2 [21] = assay: Antiviral activity against HSV2 11680 harboring TK R223H mutant gene infected in HFF after 3 days by plaque reduction assay; format: functional, organism-based; settings: Human alphaherpesvirus 2, 11680, 72 h; how it was run: as §2
HFF = assay: Antiproliferative activity against HFF after 3 days by Coulter counting analysis; format: cell-based; settings: Homo sapiens, 72 h
How it was run: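 HFF seeded at 2.5 × 10^4 cells/well and allowed 24 h before compound dilutions in growth medium were added. Cells were incubated 72 h at 37°C, detached with trypsin-EDTA, and viable cells counted with a Coulter Counter in triplicate wells. The mean cell number gave the concentration reducing cell number by 50%.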

Human alphaherpesvirus 1 [22] = assay: Antiviral activity against HSV1 E377 infected in HFF after 3 days by plaque reduction assay; format: functional, organism-based; settings: Human alphaherpesvirus 1, E377, 72 h; how it was run: as §2
Human alphaherpesvirus 2 [23] = assay: Antiviral activity against HSV2 12247 harboring TK C337Y mutant gene infected in HFF after 3 days by plaque reduction assay; format: functional, organism-based; settings: Human alphaherpesvirus 2, 12247, 72 h; how it was run: as §2
Human alphaherpesvirus 1 [24] = assay: Antiviral activity against HSV1 PAA5 harboring polymerase R842S mutant gene infected in HFF after 3 days by plaque reduction assay; format: functional, organism-based; settings: Human alphaherpesvirus 1, PAA5, 72 h; how it was run: as §2
Human alphaherpesvirus 1 [25] = assay: Antiviral activity against HSV1 DM2.1 harboring frameshift mutation in TK infected in HFF after 3 days by plaque reduction assay; format: functional, organism-based; settings: Human alphaherpesvirus 1, DM2.1, 72 h; how it was run: as §2
[26] = Selectivity index, ratio of CC50 for HFF to EC50 for HSV2 MS infected in HFF

EC50 (Human alphaherpesvirus 2 [14])	SMILES	Ratio EC50 (Human alphaherpesvirus 2 [8])	EC50 (Human alphaherpesvirus 2 [9])	EC50 (Human alphaherpesvirus 2 [12])	CC50 at 72 h [16]	IC50 (HFF)	Ratio CC50/EC50 [26]	further results
	Nc1nc2c(ncn2COC(CO)CO)c(=O)[nH]1 [GANCICLOVIR]							EC50 (Human betaherpesvirus 5 [1]): 15 µM; EC50 (Human betaherpesvirus 5 [2]): 53 µM; EC50 (Human betaherpesvirus 5 [3]): 44 µM; EC50 (Human betaherpesvirus 5 [4]): 230 µM; EC50 (Human betaherpesvirus 5 [5]): 9.8 µM; EC50 (Human betaherpesvirus 5 [6]): 3.3 µM; EC50 (Human betaherpesvirus 5 [7]): 7.2 µM
0.3 µM	O=c1[nH]c(=O)n([C@H]2C[C@H](O)[C@@H](CO)S2)cc1C(F)(F)F				> 100 µM	0.1 µM	> 330	
0.2 µM	Cc1cn([C@H]2C[C@H](O)[C@@H](CO)S2)c(=O)[nH]c1=O [4'-THIOTHYMIDINE]				> 100 µM	< 0.03 µM	> 500	
4.8 µM	O=c1[nH]c(=O)n([C@H]2C[C@H](O)[C@@H](CO)S2)cc1Br				> 100 µM		> 21	
0.9 µM	Nc1ccn([C@@H]2S[C@H](CO)[C@@H](O)[C@@H]2O)c(=O)n1 [THIARABINE]				> 100 µM		> 110	
15 µM	Nc1nc(=O)n([C@H]2C[C@H](O)[C@@H](CO)S2)cc1Br				> 100 µM	> 100 µM	> 6.7	

SMILES	EC50 (Human alphaherpesvirus 2 [14])	Ratio EC50 (Human alphaherpesvirus 2 [8])	EC50 (Human alphaherpesvirus 2 [9])	EC50 (Human alphaherpesvirus 2 [12])	CC50 at 72 h [16]	IC50 (HFF)	Ratio CC50/EC50 [26]	further results
Nc1ccn(C[C@@H](CO)OCP(=O)(O)O)c(=O)n1.O.O [CIDOFOVIR]	9.5 µM	1.3	1.2 µM	4.7 µM	> 100 µM			EC50 (Human alphaherpesvirus 1 [10]): 5.5 µM; EC50 [11]: 2.7 µM; EC50 (Human gammaherpesvirus 8): 0.064 µM; EC50 (Human alphaherpesvirus 2 [13]): 5.1 µM; EC50 (Human gammaherpesvirus 4): 0.48 µM; EC50 (Human betaherpesvirus 5 [15]): 0.4 µM; EC50 (Human alphaherpesvirus 3): 0.5 µM
Nc1nc2c(ncn2COCCO)c(=O)[nH]1 [ACYCLOVIR]	3 µM	>100	> 100 µM	> 440 µM	> 444 µM	> 444 µM		EC50 (Human alphaherpesvirus 2 [17]): 4.9 µM; EC50 (Human alphaherpesvirus 1 [18]): 0.6 µM; EC50 (Human alphaherpesvirus 1 [19]): 4.4 µM; EC50 (Human alphaherpesvirus 2 [20]): 4.7 µM; EC50 (Human alphaherpesvirus 2 [21]): 6.6 µM; EC50 (Human alphaherpesvirus 1 [22]): 0.08 µM; EC50 (Human alphaherpesvirus 2 [23]): 9.6 µM; EC50 (Human alphaherpesvirus 1 [24]): 0.011 µM; EC50 (Human alphaherpesvirus 1 [25]): 12 µM
O=C(O)P(=O)(O)O [FOSCARNET]	670 µM	0.66	389 µM	403 µM				
O=c1[nH]c(=O)n([C@H]2C[C@H](O)[C@@H](CO)O2)cc1I [IDOXURIDINE]	2.4 µM	42	78 µM	> 100 µM				

— ChEMBL document CHEMBL1649277, “Inhibition of herpesvirus replication by 5-substituted 4'-thiopyrimidine nucleosides” (Antimicrob Agents Chemother, 2009)
